Test results: ChEMBL document CHEMBL1687770, “Activity of a trisubstituted pyrrole in inhibiting sporozoite invasion and blocking malaria infection” (2010)
Active and inactive are the calls of the source. No cut-off for these calls is given here.

What was measured:
[1] = test system: Plasmodium berghei; assay: Inhibition of Plasmodium berghei NK65 motility up to 10 uM after 2 hrs; assay type: functional, organism-based
How it was run: (§1)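 Gliding assay. Slides were coated with anti-CSP MAb 3D11 (10 μg/ml). P. berghei NK65 sporozoites (1 × 10⁴/well) were added with compound at 0.5, 2 or 10 μM in DMEM with 3% BSA and incubated 2 h at 37°C. Wells were fixed with paraformaldehyde and blocked. Trails were stained with biotinylated 3D11 and streptavidin-FITC.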

[2] = test system: Plasmodium berghei; assay: Antimalarial activity against PbPKG knockout Plasmodium berghei NK65 infected in human HepG2 cells assessed as reduction of liver stage parasites level treated before infection measured 40 hrs after drug washout; assay type: functional, organism-based
[3] = test system: Plasmodium berghei; assay: Antimalarial activity against Plasmodium berghei NK65 infected in human HepG2 cells assessed as reduction of liver stage parasites level treated for 12 hrs measured 40 hrs after drug washout; assay type: functional, organism-based
How it was run: (§2)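 P. berghei NK65 sporozoites from mosquito salivary glands (5 × 10⁴/well) added to HepG2 cells seeded the day before in DMEM/10% FCS, with compound at 0.5, 2 or 10 μM. At 12 h p.i. the medium was replaced with compound-free medium. Liver stages at 40 h p.i. were stained with MAb 2E6 and FITC anti-mouse IgG and counted by fluorescence microscopy. At least three experiments, each in duplicate.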

[4] = test system: Plasmodium berghei; assay: Antimalarial activity against Plasmodium berghei NK65 infected in human HepG2 cells assessed as reduction of liver stage parasites level at 2 uM treated for 12 hrs measured 40 hrs after drug washout; assay type: functional, organism-based; how it was run: as §2
[5] = test system: Plasmodium berghei; assay: Antimalarial activity against Plasmodium berghei NK65 assessed as reduction of number of complex trails up to 10 uM relative to untreated control; assay type: functional; design: scale not given: the % may be the effect or the level left; how it was run: as §1
[6] = test system: Plasmodium berghei; assay: Antimalarial activity against Plasmodium berghei NK65 infected in human HepG2 cells assessed as inhibition of sporozoite invasion after 1 hr; assay type: functional
How it was run: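 HepG2 cells were infected with P. berghei NK65 sporozoites (5 × 10⁴/well) with compound at 0.5, 2 or 10 μM for 1 h at 37°C. Cells were fixed with 4% paraformaldehyde and double-stained to tell intracellular from extracellular sporozoites. Intracellular sporozoites were counted.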

[7] = test system: Plasmodium yoelii; assay: Antimalarial activity against Plasmodium yoelii infected in Swiss-Webster mouse liver assessed as reduction of parasite burden at 50 mg/kg, ip administered 15 mins before infection measured up to 22 days relative to PBS treated group; conditions: route intraperitoneal
[8] = test system: Plasmodium yoelii; assay: Antimalarial activity against Plasmodium yoelii 17XNL infected in Swiss-Webster mouse liver assessed as reduction liver-stage infection at 50 mg/kg, ip administered 15 mins before infection measured up to 22 days; assay type: functional, organism-based; design: dose 50 mg/kg
How it was run: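 Female Swiss-Webster mice (6–8 weeks, n = 3) received one ip dose of 50 mg/kg in PBS, or PBS alone, before iv infection with P. yoelii 17XNL sporozoites (1 × 10⁴/mouse). The prepatent period was followed by daily Giemsa-stained blood smears.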

[9] = test system: Plasmodium yoelii; assay: Antimalarial activity against Plasmodium yoelii 17XNL infected in Swiss-Webster mouse liver assessed as prevention of appearance of blood-stage parasites at 50 mg/kg, ip administered first dose 15 mins before infection and second and third doses given 6 hrs and 12 hrs postinfection measured up to 22 days; assay type: functional, organism-based; design: dose 50 mg/kg
How it was run: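 Female Swiss-Webster mice (6–8 weeks, n = 10) were given 50 mg/kg ip in PBS, or PBS alone. Doses were given 15 min before iv injection of P. yoelii 17XNL sporozoites (5 × 10³/mouse), then at 6 h and 12 h p.i. Blood-stage parasites were checked daily on Giemsa-stained smears for up to 3 weeks.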

[10] = test system: Plasmodium berghei; assay: Antimalarial activity against PbPKG knockout Plasmodium berghei NK65 infected in human HepG2 cells assessed as reduction of liver stage parasites level treated for 3 hrs measured 40 hrs after drug washout; assay type: functional, organism-based
[11] = test system: Plasmodium berghei; assay: Antimalarial activity against Plasmodium berghei NK65 infected in human HepG2 cells assessed as inhibition of transformation of sporozoites into liver stage at 10 uM treated for 3 hrs measured 40 hrs after drug washout; assay type: functional, organism-based
How it was run: (§3)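 HepG2 cells were infected with P. berghei NK65 sporozoites (5 × 10⁴/well) in the presence of compound. The compound-containing medium was removed 3 h after infection. Liver stages at 40 h p.i. were immunostained with MAb 2E6 and FITC secondary, then counted by fluorescence microscopy. At least three experiments, in duplicate.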

[12] = test system: Plasmodium berghei; assay: Antimalarial activity against Plasmodium berghei ANKA infected through mosquito bite in C57BL/6 mouse liver assessed as increase of average prepatent period at 50 mg/kg, ip administered first dose 15 mins before infection and second and third doses given 6 hrs and 12 hrs postinfection measured up to 22 days (reference value: 2.66 +/- 0.57 days); conditions: route intraperitoneal
[13] = test system: Plasmodium berghei; assay: Antimalarial activity against Plasmodium berghei NK65 infected in human HepG2 cells assessed as inhibition of transformation of sporozoites into liver stage at 10 uM treated 3 hrs after infection measured 40 hrs after drug washout; assay type: functional, organism-based
How it was run: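 Compound at 10 μM was added to HepG2 cultures 3 h after P. berghei NK65 sporozoite addition. Liver stages were detected at 40 h p.i. by MAb 2E6/FITC immunofluorescence and counted. Compared with untreated wells by t test. At least three experiments, in duplicate.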

[14] = test system: Plasmodium berghei; assay: Antimalarial activity against Plasmodium berghei NK65 infected in human HepG2 cells assessed as reduction of liver stage parasites level at 2 uM treated for 3 hrs measured 40 hrs after drug washout; assay type: functional, organism-based; how it was run: as §3
[15] = test system: Plasmodium yoelii; assay: Antimalarial activity against Plasmodium yoelii 17XNL infected in Swiss-Webster mouse liver assessed as reduction of parasite burden at 50 mg/kg, ip administered 15 mins before infection measured up to 22 days relative to PBS treated group; assay type: functional; conditions: route intraperitoneal

SMILES: CN1CCC(c2cc(-c3ccncc3)c(-c3ccc(F)cc3)[nH]2)CC1
- inhibition [1]: inactive
- Activity [2]: inactive
- Activity [3]: Dose dependent effect
- Activity [4]: Active
- Activity [5]: 50%
- INH [6]: >1 µM
- fold change (FC) [7]: >1000
- Activity [8]: Active
- Activity [9]: Active
- Activity [10]: Active
- inhibition [11]: Active
- Time [12]: 5.33 days
- inhibition [13]: inactive
- Activity [14]: Active
- fold change (FC) [15]: >1000
